According to ChEMBL document CHEMBL3861960, “Leoligin, the Major Lignan from Edelweiss (Leontopodium nivale subsp. alpinum), Promotes Cholesterol Efflux from THP-1 Macrophages” (J Nat Prod, 2016):
The source made the active and inactive calls. No cut-off for these calls is given here.

Assays:
[1] = Upregulation of ABCG1 mRNA expression in human THP1 cells at 10 uM after 24 hrs by qPCR method relative to control; type: functional, cell-based; conditions: THP-1
Outline: (§1)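 THP-1 macrophages treated for 24 h with 10 μM compound, 10 μM pioglitazone or DMSO. Total RNA extracted and converted to cDNA; ABCA1 or ABCG1 measured by SYBR Green qPCR and expressed relative to 18S. Mean ± SD of four independent experiments; one-way ANOVA with Bonferroni test against DMSO.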

[2] = Upregulation of ABCA1 mRNA expression in human THP1 cells at 10 uM after 24 hrs by qPCR method relative to control; type: functional, cell-based; conditions: THP-1; outline: as §1

With `CCc1ccc(CCOc2ccc(CC3SC(=O)NC3=O)cc2)nc1` (configuration not stated) the Activity [1] was “Active” and the Activity [2] was “Active”.
